Legend:
Conditions in all cases: stereoisomer not certain
OR4CD V133I = tested on: OR4CD V133I
Outline: (§1)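 Assay methods differ from source to source, frequently being transient luciferase assays in mammalian cell lines. For each receptor–molecule pair, the label responsive (active) applies when the original authors judged the measured signal statistically different from baseline, and non-responsive (inactive) applies otherwise.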

OR4CF = tested on: OR4CF
Outline: as §1

OR4CG T76A = tested on: OR4CG T76A
Outline: as §1

OR4D1 (Homo sapiens) = OR4D1 (Homo sapiens) (UniProt Q15615)
Outline: as §1

OR4D10 (Homo sapiens) = OR4D10 (Homo sapiens) (UniProt Q8NGI6)
Outline: as §1

OR4D11 (Homo sapiens) = OR4D11 (Homo sapiens) (UniProt Q8NGI4)
Outline: as §1

OR4D1 = tested on: OR4D1
Outline: as §1

OR4D2 (Homo sapiens) = OR4D2 (Homo sapiens) (UniProt P58180)
Outline: as §1

OR4D2 = tested on: OR4D2
Outline: as §1

OR4D5 (Homo sapiens) = OR4D5 (Homo sapiens) (UniProt Q8NGN0)
Outline: as §1

Measured: odorant receptor agonist call

Chain of OR4D11 (Homo sapiens) (Q8NGI4 whole entry): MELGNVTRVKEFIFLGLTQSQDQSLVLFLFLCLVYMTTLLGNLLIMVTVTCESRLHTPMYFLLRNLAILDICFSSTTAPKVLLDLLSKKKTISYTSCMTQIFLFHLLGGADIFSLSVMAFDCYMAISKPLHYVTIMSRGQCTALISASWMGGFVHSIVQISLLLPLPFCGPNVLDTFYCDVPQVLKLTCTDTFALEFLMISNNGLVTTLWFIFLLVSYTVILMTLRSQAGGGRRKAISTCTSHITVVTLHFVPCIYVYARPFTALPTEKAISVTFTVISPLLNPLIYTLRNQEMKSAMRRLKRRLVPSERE
Chain of OR4D5 (Homo sapiens) (Q8NGN0 whole entry): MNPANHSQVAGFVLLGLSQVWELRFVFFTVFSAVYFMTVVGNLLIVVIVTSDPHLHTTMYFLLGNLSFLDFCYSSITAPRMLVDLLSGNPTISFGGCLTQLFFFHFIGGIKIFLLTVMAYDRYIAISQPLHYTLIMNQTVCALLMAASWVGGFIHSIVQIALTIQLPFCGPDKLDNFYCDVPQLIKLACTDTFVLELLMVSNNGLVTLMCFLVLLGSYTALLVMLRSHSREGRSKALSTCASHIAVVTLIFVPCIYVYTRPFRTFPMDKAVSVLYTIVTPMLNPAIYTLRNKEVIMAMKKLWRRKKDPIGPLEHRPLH
Chain of OR4D1 (Homo sapiens) (Q15615 whole entry): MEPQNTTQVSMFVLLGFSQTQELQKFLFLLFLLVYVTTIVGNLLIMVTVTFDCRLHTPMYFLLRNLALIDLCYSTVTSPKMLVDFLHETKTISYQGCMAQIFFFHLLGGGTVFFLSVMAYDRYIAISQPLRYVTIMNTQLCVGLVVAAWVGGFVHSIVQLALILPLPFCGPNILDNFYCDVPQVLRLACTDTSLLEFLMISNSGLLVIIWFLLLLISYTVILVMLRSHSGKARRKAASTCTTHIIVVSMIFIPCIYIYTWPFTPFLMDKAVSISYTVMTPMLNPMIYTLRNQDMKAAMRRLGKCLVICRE
Chain of OR4D2 (Homo sapiens) (P58180 whole entry): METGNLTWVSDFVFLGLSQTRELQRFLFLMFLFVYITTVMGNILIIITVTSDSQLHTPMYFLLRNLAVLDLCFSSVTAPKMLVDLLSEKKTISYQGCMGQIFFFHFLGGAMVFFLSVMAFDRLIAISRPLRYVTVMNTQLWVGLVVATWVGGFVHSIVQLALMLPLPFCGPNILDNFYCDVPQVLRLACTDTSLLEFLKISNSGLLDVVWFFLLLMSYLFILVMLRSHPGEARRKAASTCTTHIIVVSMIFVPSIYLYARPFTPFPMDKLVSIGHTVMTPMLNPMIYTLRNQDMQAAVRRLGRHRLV
Chain of OR4D10 (Homo sapiens) (Q8NGI6 whole entry): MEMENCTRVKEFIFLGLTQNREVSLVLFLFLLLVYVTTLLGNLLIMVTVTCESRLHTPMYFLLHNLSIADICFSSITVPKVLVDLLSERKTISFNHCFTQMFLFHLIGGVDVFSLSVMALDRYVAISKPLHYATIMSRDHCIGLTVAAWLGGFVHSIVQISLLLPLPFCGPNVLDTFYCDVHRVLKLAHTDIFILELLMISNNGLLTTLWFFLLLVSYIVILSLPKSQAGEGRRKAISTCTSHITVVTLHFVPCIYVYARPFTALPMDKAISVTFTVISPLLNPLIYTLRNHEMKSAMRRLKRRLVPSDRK
Chain of OR4CG T76A (as listed by the source, stated change not applied): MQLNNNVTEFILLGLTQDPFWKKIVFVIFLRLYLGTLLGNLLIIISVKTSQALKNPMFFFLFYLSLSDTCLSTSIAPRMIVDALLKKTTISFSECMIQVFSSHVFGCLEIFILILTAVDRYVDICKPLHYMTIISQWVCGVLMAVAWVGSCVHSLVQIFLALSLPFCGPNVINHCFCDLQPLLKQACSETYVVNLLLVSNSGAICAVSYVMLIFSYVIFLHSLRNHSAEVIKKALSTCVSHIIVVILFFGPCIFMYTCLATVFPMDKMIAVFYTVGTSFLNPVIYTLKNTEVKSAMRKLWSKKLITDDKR
Chain of OR4D2 (as listed by the source): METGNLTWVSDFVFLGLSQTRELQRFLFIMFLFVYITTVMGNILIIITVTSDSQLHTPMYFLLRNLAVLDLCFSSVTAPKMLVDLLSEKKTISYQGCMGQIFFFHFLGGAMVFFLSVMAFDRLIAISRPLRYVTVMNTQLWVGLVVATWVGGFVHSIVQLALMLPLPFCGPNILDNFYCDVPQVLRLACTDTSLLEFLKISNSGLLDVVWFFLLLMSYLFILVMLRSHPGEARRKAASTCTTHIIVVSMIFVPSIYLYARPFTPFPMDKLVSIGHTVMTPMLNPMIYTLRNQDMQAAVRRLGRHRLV
Chain of OR4D1 (as listed by the source): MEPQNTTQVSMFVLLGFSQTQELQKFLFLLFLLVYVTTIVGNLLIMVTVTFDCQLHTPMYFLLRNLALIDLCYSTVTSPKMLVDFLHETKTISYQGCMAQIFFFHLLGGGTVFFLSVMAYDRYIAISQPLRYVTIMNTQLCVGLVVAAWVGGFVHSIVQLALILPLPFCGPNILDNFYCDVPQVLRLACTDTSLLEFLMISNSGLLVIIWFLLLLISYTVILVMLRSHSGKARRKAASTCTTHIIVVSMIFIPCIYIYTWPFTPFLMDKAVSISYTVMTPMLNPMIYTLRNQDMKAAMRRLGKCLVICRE
Chain of OR4CD V133I (as listed by the source, stated change not applied): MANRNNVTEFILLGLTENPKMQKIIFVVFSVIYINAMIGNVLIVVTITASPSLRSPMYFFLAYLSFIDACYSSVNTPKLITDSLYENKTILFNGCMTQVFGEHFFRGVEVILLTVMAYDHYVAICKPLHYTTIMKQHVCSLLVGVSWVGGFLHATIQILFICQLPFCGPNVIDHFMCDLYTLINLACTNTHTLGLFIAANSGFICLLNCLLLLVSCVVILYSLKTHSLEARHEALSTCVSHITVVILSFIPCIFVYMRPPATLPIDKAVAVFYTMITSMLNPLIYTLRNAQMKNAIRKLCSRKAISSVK
Chain of OR4CF (as listed by the source): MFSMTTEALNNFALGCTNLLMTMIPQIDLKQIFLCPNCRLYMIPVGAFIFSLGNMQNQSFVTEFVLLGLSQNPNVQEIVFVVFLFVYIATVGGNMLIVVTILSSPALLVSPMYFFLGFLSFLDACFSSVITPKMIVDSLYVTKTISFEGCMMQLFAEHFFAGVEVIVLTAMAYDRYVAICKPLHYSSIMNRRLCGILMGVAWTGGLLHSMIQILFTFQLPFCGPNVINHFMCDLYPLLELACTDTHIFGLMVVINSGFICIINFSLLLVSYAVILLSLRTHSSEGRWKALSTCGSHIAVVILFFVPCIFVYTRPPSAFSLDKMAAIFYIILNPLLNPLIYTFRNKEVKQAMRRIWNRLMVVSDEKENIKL

C=CCOC(=O)Cc1ccccc1
inactive: all assays above

Cc1c([N+](=O)[O-])c(C)c([N+](=O)[O-])c(C(C)(C)C)c1[N+](=O)[O-]
inactive: OR4D1 (Homo sapiens) | OR4D10 (Homo sapiens) | OR4D11 (Homo sapiens) | OR4D2 (Homo sapiens) | OR4D5 (Homo sapiens)
